Test results reported in ChEMBL document CHEMBL4513216, “Probing the Open Global Health Chemical Diversity Library for Multistage-Active Starting Points for Next-Generation Antimalarials” (ACS Infect Dis, 2020).

Experiment: Toxicity liver stage against HepG2, at 10uM
Assay type: cell-based
Design: test concentration 10 uM, cell line HepG2-A16-CD81EGFP
Details: human, HepG2-A16-CD81EGFP cells; read-out: INHIBITION
Summary of the method: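 Uninfected HepG2-A16-CD81EGFP cells, 3 × 10^3 per well, 1536-well, plated on prespotted compound at 10 μM final, parasite-free screening media added to match infected plates; puromycin 10 μM positive, DMSO 0.5% negative; run in parallel with 48 h PbLuc assay at 37 °C, 5% CO2; viability by CellTiter-Glo luminescence, normalized to controls.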

CC(C)(C)OC(=O)NC(C)(C)c1noc(Cn2ccnc2)n1
cytotoxicity at 10 µM: 8.73%

COC(=O)CNC(=O)N1CCN(c2nc3ccccc3n2C)CC1
cytotoxicity at 10 µM: -9.46%

Cc1nn(-c2ccc(C(=O)O)cc2)c2c1C(CC(C)C)SCC(=O)N2 (stereo unspecified)
cytotoxicity at 10 µM: -2.43%

O=C(Cc1cccs1)N1CCC2(CCCN(CC3CCOCC3)C2)C1 (stereo unspecified)
cytotoxicity at 10 µM: -144%

CCCS(=O)(=O)N1CCC2(CC1)CN(C(=O)N(C)C)c1ccccc12
cytotoxicity at 10 µM: -108%

COc1ncnc2c1CCN(Cc1cccc(C)n1)CC2
cytotoxicity at 10 µM: -146%

CC(=O)c1nn(-c2ccccc2)c(C)c1C(C)=O
cytotoxicity at 10 µM: 2.27%

O=C(C1CCOC1)N1CC[C@@H](O)[C@@H]1Cc1ccccc1 (stereo partly specified)
cytotoxicity at 10 µM: 9.34%

COC(=O)C1=NOC(Cc2cc(OC)c3c(c2)OCO3)C1 (stereo unspecified)
cytotoxicity at 10 µM: 5.82%

COc1ccccc1OCCN(C)Cc1c(C2CC2)[nH]c2ncccc12
cytotoxicity at 10 µM: 5.62%

CCc1c(C)nc2cc(-c3nccn3C)nn2c1N1CCCC(CO)C1 (stereo unspecified)
cytotoxicity at 10 µM: 3.06%

COc1ccc2nc(C3CC3)cc(C(=O)NCc3ncnn3C)c2c1
cytotoxicity at 10 µM: -8.06%

COc1ccccc1OCc1nc(C(C)C)no1
cytotoxicity at 10 µM: 14%

CN(Cc1nnc2ccccn12)C(=O)CC1CCCCC1
cytotoxicity at 10 µM: 13.7%

Cn1c(NCc2ccc(C(N)=O)cc2)nc2cc(Cl)ccc21
cytotoxicity at 10 µM: 1.42%

Cc1cc(C)n2c(CNCc3ccc(OC(F)F)cc3)cnc2n1
cytotoxicity at 10 µM: -145%

CCOCC(=O)Nc1cc(-c2cccc(F)c2F)n[nH]1
cytotoxicity at 10 µM: 0.107%

Cc1noc(C)c1C(=O)N(C)C(C)c1ccc(S(C)(=O)=O)cc1 (stereo unspecified)
cytotoxicity at 10 µM: 4.96%

CCN(CC)C(=O)N1CCOCC1c1c(C)nn(C)c1C (stereo unspecified)
cytotoxicity at 10 µM: 11.3%

Cn1cc(NS(=O)(=O)CC2CCCCO2)cn1 (stereo unspecified)
cytotoxicity at 10 µM: -5.41%

CC(C)(C)OCCN1CCCC1c1nc(Cc2ccc(F)cc2)no1 (stereo unspecified)
cytotoxicity at 10 µM: -7.1%

CC(CCc1ccccc1F)C(=O)NS(=O)(=O)CC1CC1 (stereo unspecified)
cytotoxicity at 10 µM: -5.36%

CC(C)NC(=O)CCNC(=O)c1cnc(Cc2ccc(F)cc2)s1
cytotoxicity at 10 µM: 2.87%

CCN(C(=O)CSc1ccc(C(F)(F)F)cn1)C1CC1
cytotoxicity at 10 µM: 7.77%

Cc1noc(OCCOc2cccc(C#N)c2)n1
cytotoxicity at 10 µM: 0.63%

CC(CCS(C)(=O)=O)NC(=O)NCc1ccc2c(c1)CCC2 (stereo unspecified)
cytotoxicity at 10 µM: -143%

Cc1noc(COCC(=O)Nc2ccc(Br)c(C)n2)n1
cytotoxicity at 10 µM: 6.19%

Cc1cc(C(=O)N2CCCCC2c2nc3cc(F)ccc3[nH]2)nn1C (stereo unspecified)
cytotoxicity at 10 µM: 4.42%

CCS(=O)(=O)c1ncc(CN(C)Cc2cccc(OC)c2)n1CCOC
cytotoxicity at 10 µM: -0.636%

Cc1cc(C(=O)N2CC[C@H](N3CCOCC3)[C@H](CCCO)C2)c(C)n1C
cytotoxicity at 10 µM: -138%

Cc1ccc(NC(=O)CN[C@H](C(N)=O)C(C)C)cc1F
cytotoxicity at 10 µM: 11%

O=C(c1sccc1Cl)N1CCC(Cn2cc(CO)nn2)CC1
cytotoxicity at 10 µM: -7.12%

Cn1cc(C(=O)N2CCCC(C(=O)CCc3ccccc3)C2)cn1 (stereo unspecified)
cytotoxicity at 10 µM: -5.16%

Cc1nccn1C1(C(=O)O)CCN(Cc2ccc3nsnc3c2)CC1
cytotoxicity at 10 µM: -4.97%

O=C(NCC(F)(F)F)C1CCC(=O)N(C2CCCC2)C1 (stereo unspecified)
cytotoxicity at 10 µM: -8.77%

Cc1nn(C)c2nc(NC3CCNCC3)sc12
cytotoxicity at 10 µM: -10.4%

Cc1cc(CN2CCC(CNC(=O)CN3CCCCCC3)C2)[nH]n1 (stereo unspecified)
cytotoxicity at 10 µM: -131%

COc1cccc2c1OCC(C(=O)N1CCC(NS(C)(=O)=O)CC1)C2 (stereo unspecified)
cytotoxicity at 10 µM: 1.49%

Cc1n[nH]c(C)c1CCC(=O)N1CCc2c(nc[nH]c2=O)C1
cytotoxicity at 10 µM: -5%

CN(C)CCNC(=O)c1cnc2c(c1)nc(-c1ccccc1Cl)n2C
cytotoxicity at 10 µM: 10.6%

Cc1ccc([C@@H]2CN(S(=O)(=O)c3cccs3)C[C@H]2N(C)C)cc1
cytotoxicity at 10 µM: -3.12%

CCC(=O)N(C)C1CCN(Cc2ncc(C)c(OC)c2C)CC1
cytotoxicity at 10 µM: -9.86%

CCc1nc(C2CCCN2C(=O)c2ccoc2C)no1 (stereo unspecified)
cytotoxicity at 10 µM: -11.6%

O=C(CN1CCC(c2ccnn2CCO)CC1)NCc1cccs1
cytotoxicity at 10 µM: -10.4%

CCCc1cc(C(=O)N2CCCC(n3ccnc3C)C2)[nH]n1 (stereo unspecified)
cytotoxicity at 10 µM: -15.6%

Cc1ccn(-c2ccc(C(=O)N3CCCC(C(N)=O)C3)cc2)n1 (stereo unspecified)
cytotoxicity at 10 µM: -5.38%
